This note sets out measurements from ChEMBL document CHEMBL1155279, “1,5-Diaryl-2-ethyl pyrrole derivatives as antimycobacterial agents: design, synthesis, and microbiological evaluation” (Eur J Med Chem, 2009).

The structures appear in SMILES notation. Converted amounts (≈) assume the structure as drawn. Bounds are passed on as bounds.

The nature of data set [1]: Cytotoxicity against african green monkey Vero cells after 72 hrs. Format: cell-based. The note with it: chlorocebus sabaeus. The essentials:
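Vero cells exposed to compounds (stocks 5 mg/mL in DMSO; one compound 6 mg/mL in ethanol). After 72 h incubation, cells examined microscopically for morphological changes. Maximum non-toxic dose (MNTD) taken as the highest drug concentration producing no morphological change.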

The next data set has as its system Mycobacterium avium. In words: Antimycobacterial activity against Mycobacterium avium CIP 103317 by twofold agar dilution method. Type of data set: functional. Put shortly:
(§1)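 Twofold agar dilution in Middlebrook 7H11 agar with 10% OADC (oleic acid, albumin, dextrose). Compounds dissolved in DMSO at 5 mg/mL (one in ethanol at 6 mg/mL), stock, stored cold. MIC determined for each strain. Strains: M. tuberculosis CIP 103471, H37Rv ATCC 27294, rifampicin-resistant ATCC 35838, M. avium CIP 103317.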
In general terms: In agar dilution, organisms are placed on agar that contains the substance at set levels.

Data set [2] relates to Mycobacterium tuberculosis. In words: Antimycobacterial activity against Mycobacterium tuberculosis H37Rv by twofold agar dilution method. Type of data set: functional. The essentials: as §1
Data set [3] concerns Mycobacterium tuberculosis. In words: Antimycobacterial activity against Mycobacterium tuberculosis CIP 103471 by twofold agar dilution method. Type of data set: functional. Put shortly:
as §1

The nature of data set [4]: Protection index, ratio of MNTD for african green monkey Vero cells to MIC for Mycobacterium tuberculosis CIP 103471. Type of data set: functional. The essentials:
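Vero cells exposed to drug; after 72 h of incubation, morphology was checked microscopically. MNTD is the highest concentration with no morphological change. PI = MNTD/MIC, with MIC from twofold agar dilution in Middlebrook 7H11 + 10% OADC against M. tuberculosis CIP 103471.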

As usually defined, the MIC is the least concentration at which growth counts as inhibited. `Cc1c(CN2CCN(C)CC2)cc(-c2ccc(Cl)cc2)n1-c1ccc(Cl)cc1` displayed an MNTC at 72 h in data set [1] of 4 µg/mL. The MIC in the data set on Mycobacterium avium amounted to 0.5 µg/mL (≈ 1.21 µM); in data set [2], 1 µg/mL (≈ 2.41 µM); in data set [3], 1 µg/mL (≈ 2.41 µM). The PI in data set [4] was 4.
Turning to `CCc1c(CN2CCN(C)CC2)cc(-c2ccc(Cl)cc2)n1-c1ccc(Cl)cc1`, in data set [1], the MNTC at 72 h was found to be 8 µg/mL. The MIC in the data set on Mycobacterium avium stood at 4 µg/mL (≈ 9.34 µM); in data set [2], 4 µg/mL (≈ 9.34 µM); in data set [3], 2 µg/mL (≈ 4.67 µM). In addition, in data set [4], the PI was 4.
In turn, `Cc1c(CN2CCSCC2)cc(-c2ccc(F)cc2)n1-c1ccccc1` came in with an MIC in data set [3] of 0.5 µg/mL (≈ 1.36 µM). Moreover, the PI in data set [4] stood at 8.
As for `CCc1c(CN2CCSCC2)cc(-c2ccc(F)cc2)n1-c1ccccc1F`, the MNTC at 72 h in data set [1] came out at 8 µg/mL. Moreover, the MIC was 8 µg/mL (≈ 20.1 µM) with Mycobacterium avium, 2 µg/mL (≈ 5.02 µM) in data set [2] and 2 µg/mL (≈ 5.02 µM) in data set [3]. Moreover, the PI in data set [4] is on record as 4.
In the case of `Cc1c(CN2CCSCC2)cc(-c2ccccc2F)n1-c1ccccc1F`, the lowest concentration to inhibit growth in data set [3] (MIC) was 1 µg/mL (≈ 2.6 µM). Also, the PI in data set [4] is on record as 32.
For `CCc1c(CN2CCSCC2)cc(-c2ccc(C)cc2)n1-c1ccc(F)cc1`, the MNTC at 72 h in data set [1] was greater than 128 µg/mL. For the same molecule, the MIC in the data set on Mycobacterium avium came to 16 µg/mL (≈ 40.6 µM); in data set [2], 0.25 µg/mL (≈ 0.634 µM); in data set [3], 0.25 µg/mL (≈ 0.634 µM). For the same molecule, in data set [4], the PI was greater than 512.
Turning to `CCc1c(CN2CCSCC2)cc(-c2ccccc2)n1-c1ccc(F)cc1`, the MNTC at 72 h in data set [1] was found to be 16 µg/mL. Besides, the results for the MIC (with Mycobacterium avium; in data set [2]; in data set [3]) were 16 µg/mL (≈ 42 µM), 4 µg/mL (≈ 10.5 µM) and 2 µg/mL (≈ 5.26 µM), respectively. Further, the PI in data set [4] was determined as 8.
Consider `CCc1c(CN2CCSCC2)cc(-c2ccccc2F)n1-c1ccccc1F`, for which the MNTC at 72 h in data set [1] turned out to be 8 µg/mL. In addition, the figures for the MIC (against Mycobacterium avium; in data set [2]; in data set [3]) were 16 µg/mL (≈ 40.1 µM), 8 µg/mL (≈ 20.1 µM) and 4 µg/mL (≈ 10 µM), respectively. Moreover, the PI in data set [4] is reported as 2.
Turning to `Cc1ccc(-c2cc(CN3CCSCC3)c(C)n2-c2ccc(F)cc2)cc1`, in data set [3], the MIC stood at 0.25 µg/mL (≈ 0.657 µM). The PI in data set [4] worked out at 256.
`CCc1c(CN2CCSCC2)cc(-c2ccccc2)n1-c1ccccc1`: the MNTC at 72 h in data set [1] stood at 16 µg/mL. Further, the MIC in the data set with Mycobacterium avium was determined as 8 µg/mL (≈ 22.1 µM); in data set [2], 4 µg/mL (≈ 11 µM); in data set [3], 2 µg/mL (≈ 5.52 µM). In data set [4], the PI was found to be 8.
In the same order, the values of `CO[C@H]1/C=C/O[C@@]2(C)Oc3c(C)c(O)c4c(O)c(c(/C=N/N5CCN(C)CC5)c(O)c4c3C2=O)NC(=O)/C(C)=C\C=C\[C@H](C)[C@H](O)[C@@H](C)[C@@H](O)[C@@H](C)[C@H](OC(C)=O)[C@@H]1C` [RIFAMPIN] are 64 µg/mL, 0.25 µg/mL (≈ 0.304 µM), 0.25 µg/mL (≈ 0.304 µM), 0.25 µg/mL (≈ 0.304 µM) and 256.
Molecule `Cc1c(CN2CCSCC2)cc(-c2ccc(F)cc2)n1-c1ccccc1F` registered an MIC in data set [3] of 0.5 µg/mL (≈ 1.3 µM). In addition, the PI in data set [4] came out at 16.
In data set [3], `Cc1c(CN2CCSCC2)cc(-c2ccccc2)n1-c1ccccc1` gave an MIC of 1 µg/mL (≈ 2.87 µM). For the same molecule, the PI in data set [4] is recorded as 32.
In the case of `Cc1c(CN2CCSCC2)cc(-c2ccc(F)cc2)n1-c1ccc(F)cc1`, in data set [3], the MIC was 1 µg/mL (≈ 2.6 µM). In addition, in data set [4], the PI is listed as 8.
Take `CCc1c(CN2CCSCC2)cc(-c2ccc(F)cc2)n1-c1ccc(F)cc1`: the MNTC at 72 h in data set [1] turned out to be 8 µg/mL. The MIC (in the data set with Mycobacterium avium; in data set [3]) was 16 µg/mL (≈ 40.1 µM) in each case. The PI in data set [4] is recorded as 0.5.
As for `Cc1c(CN2CCSCC2)cc(-c2ccccc2)n1-c1ccc(F)cc1`, the MIC in data set [3] worked out at 0.4 µg/mL (≈ 1.09 µM). In addition, in data set [4], the PI worked out at 20.
In the case of `CCc1c(CN2CCSCC2)cc(-c2ccc(F)cc2)n1-c1ccccc1`, the MNTC at 72 h in data set [1] stood at 8 µg/mL. The MIC came to 8 µg/mL (≈ 21 µM) in the data set with Mycobacterium avium, 1 µg/mL (≈ 2.63 µM) in data set [2] and 1 µg/mL (≈ 2.63 µM) in data set [3]. Moreover, in data set [4], the PI stood at 8.
Molecule `CN[C@@H]1[C@H](O[C@H]2[C@H](O[C@H]3[C@H](O)[C@@H](O)[C@H](N=C(N)N)[C@@H](O)[C@@H]3N=C(N)N)O[C@@H](C)[C@]2(O)C=O)O[C@@H](CO)[C@H](O)[C@H]1O` [STREPTOMYCIN] yielded an MNTC at 72 h in data set [1] of 128 µg/mL. For the same molecule, the MIC in the data set on Mycobacterium avium stood at 8 µg/mL (≈ 13.8 µM); in data set [2], 0.5 µg/mL (≈ 0.86 µM); in data set [3] it was 0.5 µg/mL (≈ 0.86 µM). Besides, in data set [4], the PI is 256.
